Reference: ChEMBL document CHEMBL5154854, “Identification of a Vitamin-D Receptor Antagonist, MeTC7, which Inhibits the Growth of Xenograft and Transgenic Tumors In Vivo” (J Med Chem, 2022)
Activity calls are given as the source filed them. The rule behind the calls is not given here.

Tests used:
[1] = target: T1, Vitamin D3 receptor (Homo sapiens) (UniProt P11473); assay: Antagonist activity at VDR LBD (unknown origin) transfected in HEK-293T cells assessed as inhibition of 1,25(OH)2D3-induced receptor transactivation incubated for 16 hrs by Bright-Glo luciferase assay; type: cell-based; details: filed as antagonist
T1 sequence (whole entry): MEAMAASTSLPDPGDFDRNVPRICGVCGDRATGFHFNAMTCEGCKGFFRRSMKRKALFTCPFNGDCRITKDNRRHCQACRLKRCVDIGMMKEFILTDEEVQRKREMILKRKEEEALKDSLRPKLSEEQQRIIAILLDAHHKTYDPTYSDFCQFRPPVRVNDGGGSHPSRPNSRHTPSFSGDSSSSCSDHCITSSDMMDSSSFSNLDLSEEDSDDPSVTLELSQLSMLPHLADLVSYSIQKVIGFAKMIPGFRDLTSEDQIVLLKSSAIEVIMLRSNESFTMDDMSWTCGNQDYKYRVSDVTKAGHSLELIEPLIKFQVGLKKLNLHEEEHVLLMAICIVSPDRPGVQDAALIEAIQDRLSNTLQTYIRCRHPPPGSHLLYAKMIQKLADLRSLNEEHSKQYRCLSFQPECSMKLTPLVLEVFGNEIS
Procedure, shortened: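 HEK293T on matrigel, lipid-transfected with VDR-CMV plasmid and CYP24A1-luciferase reporter; after 16 h, replated at 15,000 cells/well, compound added 4 h later together with 10 nM 1,25(OH)2D3; 16 h at 37 °C, 5% CO2; luminescence read. At least two independent experiments in quadruplicate; nonlinear regression, variable slope.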

Tumor cell line [2] = assay: Cytotoxicity against tumor cells in TH-MYCN +/+ transgenic neuroblastoma 129x1/SvJ.Tg (TH-MYCN)41Waw/Nci mouse model assessed as reduction in cell viability at 0.1 to 10 uM measured after 3 days by MTS assay; type: functional, cell-based; details: dose 0.1-10 µM, time 3.0 day
Procedure, shortened: (§1)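 Tumor cells mechanically dissociated from tumors of three homozygous TH-MYCN mice, grown as spheres in RPMI1640 with 20% FBS, 2-mercaptoethanol, pyruvate and NEAA; treated 3 days; viability by MTS; spheres imaged by light microscopy.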

[3] = Toxicity in TH-MYCN +/+ transgenic neuroblastoma 129x1/SvJ.Tg (TH-MYCN)41Waw/Nci mouse model assessed as effect on CD45+ cells population at 10 mg/kg, ip qd by flow cytometry; type: organism-based; details: in vivo
Procedure, shortened: (§2)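 Immune cells isolated from TH-MYCN tumor-bearing mice treated with vehicle or compound; CD45+, CD4+, CD8+, macrophage, patrolling monocyte/DC and CD11b+ populations quantified by flow cytometry with characterized markers.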

OVCAR-8 = assay: Cytotoxicity against human OVCAR-8 cells assessed as reduction in cell viability incubated for 24 hrs by MTS assay; type: functional, cell-based; details: dose 0.25-1.25 µM, DDE = dose-dependent effect
Procedure, shortened: (§3)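 Ovarian lines seeded 5,000 cells/well, attached overnight, treated 24 h in complete medium (DMSO ≤0.2%); MTS reagent 1:10 in fresh RPMI 2–4 h, absorbance 490 nm; triplicate, % of DMSO-treated cells.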

[4] = target: T1, Vitamin D3 receptor (Homo sapiens); assay: Antagonist activity at VDR in human 2008 cells assessed as suppression of importin-4 expression at 250 nM incubated for 12 to 18 hrs by western blot analysis relative to control; type: cell-based; details: filed as antagonist, time 12-18 hrs
Procedure, shortened: (§4)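 2008 ovarian cancer cells exposed 250 nM, 18 h; immunoblot with loading control (GAPDH for RXR-α, α-tubulin for Importin-4); band densitometry normalized to loading control.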

[5] = Downregulation of VDR expression in human BE2C cells at 1 uM incubated for 24 hrs by western blot analysis relative to control; type: functional, BE(2)-C
Procedure, shortened: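 BE(2)-C neuroblastoma cells were treated for 24 h and immunoblotted for VDR, with β-actin or α-tubulin as loading control. Band intensities are reported as normalized densitometry.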

LA-N-5 = assay: Cytotoxicity against human LA-N-5 cells assessed as reduction in cell viability incubated for 48 hrs by MTS assay; type: functional, cell-based; details: dose 0.1-10 µM, DDE = dose-dependent effect
Procedure, shortened: (§5)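 Neuroblastoma lines seeded 5,000 cells/well, attached overnight, treated 48 h in complete medium (DMSO ≤0.2%); MTS reagent 1:10 in fresh RPMI 2–4 h, absorbance 490 nm.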

2008 = assay: Cytotoxicity against human 2008 cells assessed as reduction in cell viability incubated for 24 hrs by MTS assay; type: functional, cell-based; details: dose 0.25-1.25 µM, DDE = dose-dependent effect; procedure, shortened: as §3
Tumor cell line [6] = assay: Cytotoxicity against tumor cells in TH-MYCN +/+ transgenic neuroblastoma 129x1/SvJ.Tg (TH-MYCN)41Waw/Nci mouse model assessed as reduction in viability of tumor spheres measured after 3 days by light microscopy; type: functional, cell-based; details: dose 1-4 µM, time 3.0 day, DDE = dose-dependent effect; procedure, shortened: as §1
[7] = Toxicity in TH-MYCN +/+ transgenic neuroblastoma 129x1/SvJ.Tg (TH-MYCN)41Waw/Nci mouse model assessed as effect on CD4+ cells population at 10 mg/kg, ip qd by flow cytometry; type: organism-based; details: in vivo; procedure, shortened: as §2
SH-SY5Y [8] = assay: Anti-tumor activity against human SH-SY5Y cells xenografted in NSG mouse assessed as reduction in tumor volume at 10 mg/kg, ip measured for 5 to 10 days; type: functional, organism-based; details: time 5-10 day
Procedure, shortened: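 NSG mice, 6–8 weeks, injected subcutaneously in right flank with ES2 (250,000) or SH-SY5Y/BE(2)C (1 million) cells in cold matrigel/serum-free RPMI 1:1. Once palpable, 10 mg/kg IP M–F vs vehicle; volume (length × width2)[…]; BE(2)C and ES2 monitored alternate days; endpoint 2000 mm3; % change in volume, t-test.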

Mus musculus [9] = assay: Anti-tumor activity against tumor cells in TH-MYCN +/+ neuroblastoma 129x1/SvJ.Tg (TH-MYCN)41Waw/Nci mouse model assessed as reduction in tumor weight at 10 mg/kg, ip measured on day 7 by ultrasound imaging analysis; type: functional, organism-based; details: time 7.0 day
Procedure, shortened: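 Homozygous TH-MYCN+/+ mice (129×1/SvJ background, genotyped) with spontaneous neuroblastoma dosed IP, vehicle n = 7, 10 mg/kg n = 8, six treatments; a 100 mg/kg group got three. Tumor burden by abdominal ultrasound under 1–3% isoflurane; tumors excised and weighed at end; groups compared by t-test.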

Mus musculus [10] = assay: Downregulation of VDR expression in tumor of NSG mouse xenografted with human SK-OV-3 cells at 10 mg/kg, ip by confocal microscopy based immunohistochemistry analysis; type: functional, organism-based
[11] = target: T1, Vitamin D3 receptor (Homo sapiens); assay: Antagonist activity at VDR in human 2008 cells assessed as suppression of RXR-alpha expression at 250 nM incubated for 18 hrs by western blot analysis relative to control; type: cell-based; details: filed as antagonist; procedure, shortened: as §4
Caov-3 cell line = assay: Cytotoxicity against human Caov-3 cell line assessed as reduction in cell viability incubated for 24 hrs by MTS assay; type: functional, cell-based; details: dose 0.25-1.25 µM, DDE = dose-dependent effect; procedure, shortened: as §3
SH-EP1 = assay: Cytotoxicity against human SH-EP1 cells assessed as reduction in cell viability incubated for 48 hrs by MTS assay; type: functional, cell-based; details: dose 0.1-10 µM, DDE = dose-dependent effect; procedure, shortened: as §5
SH-SY5Y [12] = assay: Cytotoxicity against human SH-SY5Y cells assessed as reduction in cell viability incubated for 48 hrs by MTS assay; type: functional, cell-based; details: dose 0.1-10 µM, DDE = dose-dependent effect; procedure, shortened: as §5
SK-OV-3 = assay: Cytotoxicity against human SK-OV-3 cells assessed as reduction in cell viability incubated for 24 hrs by MTS assay; type: functional, cell-based; details: dose 0.25-1.25 µM, DDE = dose-dependent effect; procedure, shortened: as §3
PANC-1 = assay: Anti-tumor activity against human PANC-1 cells xenografted in NSG mouse assessed as reduction in tumor growth at 10 mg/kg, ip measured on day 12; type: functional, organism-based; details: time 12.0 day
Procedure, shortened: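 NSG mice implanted subcutaneously with 1 million D283, PANC-1 or BXPC-3 cells in matrigel/DMEM 1:1; once palpable, 10 mg/kg IP M–F vs vehicle; volume (length × width2)[…], % change; endpoint 2000 mm3; tumors excised and weighed; unpaired t-test.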

[13] = target: T1, Vitamin D3 receptor (Homo sapiens); assay: Antagonist activity at VDR LBD (unknown origin) using Alexa Fluor 647-labeled SRC2-3 as substrate incubated for 2 hrs in presence of calcitriol by fluorescence polarization assay; details: filed as antagonist
Procedure, shortened: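 VDR-LBD (0.1 μM) with Alexa Fluor 647-labelled SRC2-3 (17.5 nM) and 10 nM 1,25(OH)2D3 in 25 mM PIPES, 50 mM NaCl, 0.01% NP-40, pH 6.75. Compounds were serially diluted 1:2 from 10 mM DMSO stocks and incubated 2 h. Polarization was read at 635/685 nm. Three independent experiments in quadruplicate; IC50 by variable-slope nonlinear regression.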

SK-N-AS = assay: Cytotoxicity against human SK-N-AS cells assessed as reduction in cell viability incubated for 48 hrs by MTS assay; type: functional, cell-based; details: dose 0.1-10 µM, DDE = dose-dependent effect; procedure, shortened: as §5

CC(C)CCC[C@@H](C)[C@H]1CC[C@@H]2[C@]1(C)CCC1[C@]23C=C[C@]2(C[C@@H](OC(=O)CBr)CC[C@]12C)n1c(=O)n(C)c(=O)n13 (stereo partly specified)
Activity [1]: 20.8 µM | Activity (Tumor cell line [2]): Active | Activity [3]: Non-Toxic | Activity (OVCAR-8): Dde | fold change (FC) [4]: 0.82 | fold change (FC) [5]: 0.83 | Activity (LA-N-5): Dde | Activity 2008: Dde | Activity (Tumor cell line [6]): Dde | Activity [7]: Non-Toxic | Activity (SH-SY5Y [8]): Active | Activity (Mus musculus [9]): Active | inhibition (Mus musculus [10]): Active | fold change (FC) [11]: 0.29 | Activity (Caov-3 cell line): Dde | Activity (SH-EP1): Dde | Activity (SH-SY5Y [12]): Dde | Activity (SK-OV-3): Dde | Activity (PANC-1): Active | Activity [13]: 2.9 µM | Activity (SK-N-AS): Dde
